Results as given in ChEMBL document CHEMBL3259611, “Suppression of inflammatory responses by handelin, a guaianolide dimer from Chrysanthemum boreale, via downregulation of NF-κB signaling and pro-inflammatory cytokine production” (J Nat Prod, 2014).
Active and inactive are the calls of the source. No cut-off for these calls is given here.

Columns and labels:
[1] = system: RAW264.7; assay: Antiinflammatory activity in mouse RAW264.7 cells assessed as inhibition of LPS-induced iNOS mRNA expression at 40 uM after 5 hrs by RT-PCR analysis relative to control; type: functional
Method in brief: (§1)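 RAW 264.7 cells exposed to 1 μg/mL LPS with or without compound for 5 h. Total RNA was analysed by RT-PCR: 25−30 cycles with annealing at 55 °C. Products were separated on 2% agarose gel with SYBR-Safe staining. Experiments in triplicate.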

[2] = molecular target: T1, Nuclear factor NF-kappa-B p105 subunit (Mus musculus) (UniProt P25799); assay: Inhibition of LPS-induced NF-kappaB p50 binding to DNA in mouse RAW264.7 cells at 10 to 40 uM after 1.5 hrs by spectrophotometry; type: cell-based
T1 sequence (whole entry): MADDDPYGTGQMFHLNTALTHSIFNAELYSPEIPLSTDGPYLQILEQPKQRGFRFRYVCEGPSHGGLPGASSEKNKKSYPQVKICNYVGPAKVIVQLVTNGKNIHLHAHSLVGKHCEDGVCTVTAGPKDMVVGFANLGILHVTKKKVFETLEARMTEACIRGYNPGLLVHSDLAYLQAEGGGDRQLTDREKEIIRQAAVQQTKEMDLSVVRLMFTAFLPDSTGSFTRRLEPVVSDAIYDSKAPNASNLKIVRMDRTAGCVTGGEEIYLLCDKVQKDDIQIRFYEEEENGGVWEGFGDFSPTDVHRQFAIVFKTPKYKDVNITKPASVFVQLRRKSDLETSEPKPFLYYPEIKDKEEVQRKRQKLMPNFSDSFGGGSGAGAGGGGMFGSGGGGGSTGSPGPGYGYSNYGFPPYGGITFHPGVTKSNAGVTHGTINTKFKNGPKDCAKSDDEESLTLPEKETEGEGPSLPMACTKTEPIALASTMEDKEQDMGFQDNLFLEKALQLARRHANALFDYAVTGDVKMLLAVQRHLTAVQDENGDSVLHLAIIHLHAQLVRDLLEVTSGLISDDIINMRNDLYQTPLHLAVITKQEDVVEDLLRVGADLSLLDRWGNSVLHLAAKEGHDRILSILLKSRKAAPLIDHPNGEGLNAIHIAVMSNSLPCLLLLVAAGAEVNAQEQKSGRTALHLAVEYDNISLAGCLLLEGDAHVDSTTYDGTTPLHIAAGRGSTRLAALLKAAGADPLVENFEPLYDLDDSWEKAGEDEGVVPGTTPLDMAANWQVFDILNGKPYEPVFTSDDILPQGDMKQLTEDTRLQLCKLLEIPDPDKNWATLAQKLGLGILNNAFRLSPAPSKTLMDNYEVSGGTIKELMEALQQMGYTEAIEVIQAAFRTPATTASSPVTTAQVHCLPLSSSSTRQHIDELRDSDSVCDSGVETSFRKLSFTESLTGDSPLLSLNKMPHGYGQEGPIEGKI

[3] = system: RAW264.7; assay: Antiinflammatory activity in mouse RAW264.7 cells assessed as inhibition LPS-induced miR-155 mRNA expression after 8 hrs by RT-PCR analysis; type: functional, cell-based
Method in brief: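 LPS-stimulated RAW 264.7 cells, with or without compound, for 8 h. miR-155 measured by TaqMan qRT-PCR on 10 ng RNA, with stem-loop primer RT at 16 °C 30 min, 42 °C 30 min, 85 °C 5 min. Expression given as a ratio to β-actin. Mean ± SD of triplicates.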

[4] = molecular target: MAP kinase p38 (Mus musculus) (UniProt P47811+O08911+Q9WUI1+Q9Z1B7); assay: Inhibition LPS-induced p38 kinase phosphorylation in mouse RAW264.7 cells at 10 to 40 uM administered 30 mins prior to LPS challenge measured after 30 mins by Western blotting analysis; type: cell-based
Method in brief: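 RAW 264.7 cells pretreated with compound for 30 min, then stimulated with LPS for an additional 30 min. Lysates resolved by 6−15% SDS-PAGE and blotted to PVDF. Primary antibodies were applied overnight at 4 °C and secondary antibodies for 2 h at room temperature. Detection by ECL. Tests in triplicate; blots representative of three separate experiments.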

[5] = system: Rattus norvegicus; assay: Antiinflammatory activity in rat paw edema model assessed as inhibition of carrageenan-induced paw edema at 20 mg/kg, po administered 30 mins prior to carrageenan challenge measured after 4 hrs relative to vehicle-treated control; type: functional
Method in brief: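 Male Sprague–Dawley rats (150–170 g, 5 weeks old); compound dissolved in 0.5% CMC-Na and given orally 30 min before subplantar injection of 0.1 mL 1% carrageenan suspension in saline into the right hind paw, with saline injected into the left. Paw volume read by plethysmometer at 0 h and up to 6 h; n = 6.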

[6] = system: Mus musculus; assay: Antiinflammatory activity in ICR mouse ear edema model assessed as inhibition of TPA-induced ear edema at 20 mg/kg, po administered 30 mins prior to TPA challenge measured after 4 hrs relative to vehicle-treated control; type: functional
Method in brief: (§2)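 ICR mice (male, 18−20 g, 5 weeks old) dosed orally 30 min before TPA (1.0 μg in 20 μL acetone) was applied to inner and outer surfaces of the right ear. Killed by cervical dislocation after 4 h. Edema taken as the weight of a 5 mm punch biopsy of the right ear over the left. Ear homogenates were Western blotted for iNOS, COX-2 and IL-1β.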

[7] = system: Mus musculus; assay: Antiinflammatory activity in ICR mouse ear edema model assessed as inhibition of TPA-induced iNOS protein expression in ear tissue at 10 to 20 mg/kg, po administered 30 mins prior to TPA challenge measured after 4 hrs by Western blotting analysis relative to vehicle-treated control; type: functional, organism-based; method in brief: as §2
[8] = system: RAW264.7; assay: Antiinflammatory activity in mouse RAW264.7 cells assessed as inhibition of LPS-induced COX2 mRNA expression at 20 uM after 5 hrs by RT-PCR analysis relative to control; type: functional; method in brief: as §1
[9] = molecular target: Transcription factor p65 (Mus musculus) (UniProt Q04207); assay: Inhibition of LPS-induced NFkappaB P65 protein nuclear translocation in mouse RAW264.7 cells at 20 uM after 30 mins by Western blotting analysis relative to control; type: cell-based
Chain of Transcription factor p65 (Mus musculus) (Q04207 whole entry): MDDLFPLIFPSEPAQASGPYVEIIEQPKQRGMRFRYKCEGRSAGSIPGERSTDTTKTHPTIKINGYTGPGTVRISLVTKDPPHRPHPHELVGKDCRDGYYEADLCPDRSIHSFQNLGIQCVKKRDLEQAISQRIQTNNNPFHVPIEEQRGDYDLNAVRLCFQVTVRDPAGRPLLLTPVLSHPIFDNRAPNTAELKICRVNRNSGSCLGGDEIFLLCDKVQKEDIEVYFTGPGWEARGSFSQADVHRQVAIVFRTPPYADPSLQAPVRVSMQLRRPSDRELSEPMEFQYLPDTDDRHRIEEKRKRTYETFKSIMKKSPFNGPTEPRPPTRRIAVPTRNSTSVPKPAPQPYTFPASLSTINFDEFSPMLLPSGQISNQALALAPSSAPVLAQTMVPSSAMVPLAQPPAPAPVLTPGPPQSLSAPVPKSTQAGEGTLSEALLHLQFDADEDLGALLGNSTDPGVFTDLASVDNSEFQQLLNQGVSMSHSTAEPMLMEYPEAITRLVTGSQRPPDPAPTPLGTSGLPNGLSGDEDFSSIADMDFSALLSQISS
Method in brief: (§3)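 Macrophages were exposed to compound for 30 min before LPS stimulation, with proteins extracted 30 min later. Nuclear extracts were prepared in Tris/KCl/NP-40 lysis buffer, then 420 mM NaCl buffer, and the cytosolic fraction was kept for IκB-α. Western blot on PVDF with ECL detection. Tests in triplicate; representative of three separate experiments.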

[10] = system: RAW264.7; assay: Inhibition of LPS-induced NFkappaB transcriptional activity in mouse RAW264.7 cells assessed as reduction of phosphorylated IkappaB-alpha level at 40 uM after 30 mins by Western blotting analysis relative to control; type: cell-based; method in brief: as §3
[11] = system: RAW264.7; assay: Antiinflammatory activity in mouse RAW264.7 cells assessed as inhibition LPS-induced IL-1beta mRNA expression at 20 uM after 4 hrs by RT-PCR analysis relative to control; type: functional
Method in brief: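 RAW 264.7 cells stimulated with LPS (1 μg/mL) with or without compound for 4 h. Total RNA was isolated and cytokine mRNA was analysed by RT-PCR: 94 °C 4 min, then 25−30 cycles of 94/55/72 °C for 30 s each, then 72 °C 5 min. Products were run on 2% agarose and stained with SYBR-Safe. Triplicate, representative of three experiments.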

SMILES: C=C1C(=O)O[C@@H]2[C@@H]3[C@@]4(C=C[C@@]3(C)[C@]3(C4)C(=O)O[C@@H]4[C@H]5C(C)=CC[C@H]5[C@](C)(O)C[C@H](OC(C)=O)[C@H]43)[C@](C)(O)CC[C@@H]12
- fold change (FC) [1]: 0.58
- inhibition [2]: Active
- inhibition [3]: Active
- inhibition [4]: inactive
- inhibition in vivo at 20 mg/kg [5]: 35%
- inhibition in vivo at 20 mg/kg [6]: 56%
- inhibition [7]: Active
- fold change (FC) [8]: 0.58
- fold change (FC) [9]: 0.63
- fold change (FC) [10]: 0.44
- fold change (FC) [11]: 0.79
